Compound activity: PubChem BioAssay, several laboratories
Compounds with a hit are over-represented: about 1.9% of the library has one in this group of screens.
NadD inh – NadD (S. aureus) enzyme inhibition; purified NadD enzyme, colorimetric absorbance read-out; inhibition, % at 20 µM; hit rate 0.78% among 360,000; AID 602399; in the data active means inhibition above about 26%
HCV core dimer – HCV core protein dimerization inhibition. TR-FRET GST/Flag-core106 dimerization, 1536-well. inhibition, % at 5 µM. hit rate 0.33% among 300,000;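 active means inhibition above the mean of all tested compounds plus 3 SD, set per screening campaign, cut at about 45% in these data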
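Material: Tagged HCV core106 pair (GST and Flag) | Amount: GST-core106 13.5 nM, Flag-core106 17 nM | Medium: KF-containing HEPES buffer, pH 7.45, DTT, CHAPS, BSA | Reagent: Eu donor and XL665 acceptor anti-tag antibodies | Schedule: 4 h at 22.5 °C | Technique: Time-resolved FRET, ex 340 nm, em 617 and 671 nm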
Rce1 inh – inhibitors of yeast Ras-converting enzyme | calls only | yeast membranes, quenched prenylated peptide cleavage fluorescence | hit rate 0.27% among 290,000 | Q03530;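 active means fall in fluorescence gain of 50% or more versus controls, with final raw signal at or below 3038400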
Target sequence (Q03530 whole entry, looked up): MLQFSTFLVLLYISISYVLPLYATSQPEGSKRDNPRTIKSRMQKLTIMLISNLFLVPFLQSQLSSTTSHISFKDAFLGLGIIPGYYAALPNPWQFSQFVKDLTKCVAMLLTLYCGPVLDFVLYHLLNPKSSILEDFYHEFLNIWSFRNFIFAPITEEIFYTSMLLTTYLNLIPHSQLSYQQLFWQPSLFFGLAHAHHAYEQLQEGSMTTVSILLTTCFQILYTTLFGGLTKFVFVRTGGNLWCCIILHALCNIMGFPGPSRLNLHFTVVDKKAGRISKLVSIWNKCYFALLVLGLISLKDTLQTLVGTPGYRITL
TbMetRS inhib – Trypanosoma brucei MetRS inhibition. purified T. brucei MetRS, ATP depletion, Kinase-Glo luminescence. inhibition, % at 11.9 µM. hit rate 0.4% among 360,000. AID 624268;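 active means inhibition above a per-plate cutoff of the control wells' mean inhibition plus 3 SD, cut at about 5.5% in these data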
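System: purified T. brucei MetRS enzyme / Detection: Kinase-Glo luciferase luminescence reporting remaining unconsumed ATP / Medium: HEPES buffer with MgCl2, KCl, DTT, spermine, BSA, pyrophosphatase / Replication: singlicate, one well per compound / Evaluation: percent inhibition relative to median high and low control wells / Schedule: 2 h aminoacylation at 25 °C after 15 min preincubation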
DSG3 Ab inh – inhibitors of pemphigus antibody binding to human desmoglein-3 | DSG3-coupled beads, scFv-anti-DSG3-GFP binding, flow cytometry; hits give low values | P32926 | hit rate 0.48% among 310,000 | binding (percent of control), % at 10 µM;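 active means binding more than 3 SD below its plate's average and above zero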;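 further: hits lower antibody fragment binding to DSG3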
Of the large screens only hits and unclear results are named; the others gave an inactive call.

CCn1cc(C(=O)NCC(C)C)c(=O)c2cc(F)c(N3CCN(C(=O)c4ccco4)CC3)cc21	none (no result: DSG3 Ab inh)
C#CCOCC1CN(c2ccccc2)C(=O)O1 (configuration not stated)	none (no result: HCV core dimer, Rce1 inh)
CN(C)c1cccc2c(S(=O)(=O)N3CCCC3)cccc12	none
CC(=O)Nc1ccc(C(=O)OCC(=O)c2ccc(S(=O)(=O)N3CCCCC3)cc2)cc1	DSG3 Ab inh 28.7
COc1ccc(C(=O)NCC(C)(C)CNC(=O)c2ccc(OC)c(OC)c2)cc1OC	none (no result: Rce1 inh)
Cc1cc(C)cc(N(CC(=O)O)S(=O)(=O)c2c(C)noc2C)c1	none
CCOc1ccc(-c2c(C(=O)N/N=C/c3ccco3)nnn2-c2nonc2N)cc1	DSG3 Ab inh 3.4
O=C(c1ccc(Cl)c([N+](=O)[O-])c1)N(Cc1ccc(F)cc1)C1CCS(=O)(=O)C1 (configuration not stated)	none (no result: DSG3 Ab inh)
Cc1cc(C(=O)N2CCCC(N3CCN(c4ccccc4C)CC3)C2)nc(C)n1 (configuration not stated)	none
O=C(NCC(=O)N1CCN(S(=O)(=O)/C=C/c2ccccc2)CC1)c1ccc(Cl)cc1	DSG3 Ab inh 73
CCOc1ccc2[nH]c3c(NCCO)ncnc3c2c1	none (no result: HCV core dimer)
CC(=O)c1ccc(N(CC(=O)NC2CCCCC2)C(=O)CNC(=O)c2ccco2)cc1	DSG3 Ab inh 37
O=[N+]([O-])c1ccc(CSc2ccc(-c3ccccn3)nn2)cc1	DSG3 Ab inh 82.6
COc1ccc(-c2oc3ccc(N4CCOCC4)cc3c2C#Cc2ccc(N)cc2)cc1	Rce1 inh active
O=Cc1c(NC2CCCCC2)c2ccccc2[nH]c1=O	DSG3 Ab inh 74
CCn1cc(C(=O)N[C@H](C)c2ccccc2)c(=O)c2cc(F)c(N3CCN(C)CC3)cc21	Rce1 inh active
COc1ccc(-c2noc(CCC(=O)NC3CCCCCC3)n2)cc1OC	DSG3 Ab inh 83 (no result: HCV core dimer, Rce1 inh)
NC1=NN=C(N2N=C(c3ccccc3)CC2(O)C(F)(F)F)n2ncnc2C1 (configuration not stated)	none (no result: Rce1 inh)
COC(C[C@H](O)C[C@H](O)[C@@H](C)OCc1ccccc1)OC	Rce1 inh active
COc1ccc(N2CCN(C(=O)c3ccc4c(c3)NC(=O)C(CSCc3c(F)cccc3Cl)N4)CC2)cc1 (configuration not stated)	HCV core dimer 67 (no result: NadD inh, TbMetRS inhib, DSG3 Ab inh)
O=c1[nH]c2ccc(S(=O)(=O)N3CCN(C4CCCCC4)CC3)cc2[nH]c1=O	Rce1 inh active
Cc1ccc2nc(SCc3ccc([N+](=O)[O-])cc3)nc(C)c2c1	none
CC(=O)NCCOc1nc(N(C)C)nc(N2CCCCC2)n1	none
COc1ccc(C2c3[nH]c4ccccc4c3C[C@H]3C(=O)N(C)CC(=O)N23)cc1OC (some centres not stated)	none
COc1ccc(-c2cc(C(=O)N/N=C/c3ccc4c(c3)OCO4)c3ccccc3n2)c(OC)c1	DSG3 Ab inh 77
O=C(CN(c1ccc(Br)cc1)S(=O)(=O)c1ccc(Cl)c([N+](=O)[O-])c1)NCCc1ccccc1	none (no result: DSG3 Ab inh)
O=C(CSc1ccc(-c2ccc(F)cc2)nn1)N1CCN(c2ccccc2)CC1	DSG3 Ab inh 84
CC1CC(C)CN(S(=O)(=O)c2ccc(C(=O)Nc3nnc(-c4cccs4)o3)cc2)C1 (configuration not stated)	none
Cc1nc(NC(=O)c2ccccc2)sc1-c1csc(Nc2ccc(Cl)cc2Cl)n1	none (no result: NadD inh, TbMetRS inhib, DSG3 Ab inh)
COc1ccc(-n2c(SCC(=O)O)nc3sc4c(c3c2=O)CCCC4)cc1	DSG3 Ab inh 78.9
O=C1c2cccc3c(N4CCOCC4)c([N+](=O)[O-])cc(c23)C(=O)N1c1cccc2ccccc12	none
CCN1CCN(Cc2c(O)ccc3c(=O)c(-c4ccccc4OC)coc23)CC1	Rce1 inh active
Cc1cc(C)c(C(=O)NC2CC(C)(C)Cc3c2cnn3-c2cccc(F)c2)[nH]1 (configuration not stated)	none (no result: HCV core dimer)
CCOc1ccc2nnc(-c3ccc(Br)cc3)n2n1	none (no result: Rce1 inh)
CC1CCN(S(=O)(=O)c2ccc(N=NC3=C(O)CC(C)(C)CC3=O)cc2)CC1	DSG3 Ab inh 7.6
CC1CC(=O)Nc2ccc([N+](=O)[O-])cc2N1C (configuration not stated)	none
S=c1[nH]nc(-c2ccccn2)n1/N=C/c1ccc(Br)s1	DSG3 Ab inh 65
COc1cc2ccccc2cc1-c1nnc(COc2ccccc2)o1	DSG3 Ab inh 89.8
CCCCCCN=C(C)C1=C(O)C(C(=O)OC)C(C)(C)CC1=O (configuration not stated)	none
CC1(c2ccccc2)CC(C)(C)N2C(=O)/C(=C3\SC(=S)NC3=O)c3cccc1c32 (configuration not stated)	NadD inh 35
